Data as given in ChEMBL document CHEMBL1142303, “Imidazo[2,1-b]thiazole system: a scaffold endowing dihydropyridines with selective cardiodepressant activity” (J Med Chem, 2008).
Activity calls are given as the source filed them. The calls are words filed in the database; no cut-off is given here.

Experiments:
[1] = Inotropic activity at L type calcium channel in guinea pig left atrium assessed as decrease in tension; assay type: tissue-based; conditions: Cavia porcellus, Cardiac atrium
Summary of the method: (§1)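 Guinea-pig atria: left atrium driven at 1 Hz for inotropy, spontaneously beating right atrium for chronotropy. Increasing cumulative doses, readout is percent decrease. EC50 (inotropic) and EC30 (chronotropic) by Litchfield–Wilcoxon probit analysis on log concentration–response curves, n = 6–7. Not calculated when the maximum effect was below 50%.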

Cavia porcellus [2] = species: Cavia porcellus; test: Chronotropic activity at L type calcium channel in guinea pig right atrium assessed as decrease in spontaneous beating; assay type: tissue-based; conditions: Cardiac atrium; summary of the method: as §1
Cavia porcellus [3] = species: Cavia porcellus; test: Activity at L type calcium channel in K+ depolarized guinea pig aortic strip assessed as inhibition of calcium induced contraction at 100 uM; assay type: tissue-based; design: scale not given: the % may be the effect or the level left; conditions: Aorta
Summary of the method: (§2)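 Guinea-pig aortic strips depolarized with 80 mM K+. Drugs added cumulatively. Readout is percent inhibition of calcium-induced contraction, n = 5–6. Control versus treated values tested at each concentration by Student's t-test, P < 0.05.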

Cavia porcellus [4] = species: Cavia porcellus; test: Inotropic activity at L type calcium channel in guinea pig left atrium assessed as decrease in tension at 50 uM relative to control; assay type: tissue-based; design: scale not given: the % may be the effect or the level left; conditions: Cardiac atrium
Cavia porcellus [5] = species: Cavia porcellus; test: Chronotropic activity at L type calcium channel in guinea pig right atrium assessed as decrease in spontaneous beating at 10 uM relative to control; assay type: tissue-based; design: scale not given: the % may be the effect or the level left; conditions: Cardiac atrium
Cavia porcellus [6] = species: Cavia porcellus; test: Activity at L type calcium channel in K+ depolarized guinea pig aortic strip assessed as inhibition of calcium induced contraction at 50 uM; assay type: tissue-based; design: scale not given: the % may be the effect or the level left; conditions: Aorta; summary of the method: as §2
Cavia porcellus [7] = species: Cavia porcellus; test: Activity at L type calcium channel in K+ depolarized guinea pig aortic strip assessed as inhibition of calcium induced contraction at 10 uM; assay type: tissue-based; design: scale not given: the % may be the effect or the level left; conditions: Aorta; summary of the method: as §2
Cavia porcellus [8] = species: Cavia porcellus; test: Chronotropic activity at L type calcium channel in guinea pig right atrium assessed as decrease in spontaneous beating at 5 uM relative to control; assay type: tissue-based; design: scale not given: the % may be the effect or the level left; conditions: Cardiac atrium
Cavia porcellus [9] = species: Cavia porcellus; test: Inotropic activity at L type calcium channel in guinea pig left atrium assessed as decrease in tension at 10 uM relative to control; assay type: tissue-based; design: scale not given: the % may be the effect or the level left; conditions: Cardiac atrium
Cavia porcellus [10] = species: Cavia porcellus; test: Activity at L type calcium channel in K+ depolarized guinea pig longitudinal smooth muscle assessed as inhibition of calcium induced contraction at 1 uM; design: scale not given: the % may be the effect or the level left
Cavia porcellus [11] = species: Cavia porcellus; test: Inotropic activity at L type calcium channel in guinea pig left atrium assessed as decrease in tension at 5 uM relative to control; assay type: tissue-based; design: scale not given: the % may be the effect or the level left; conditions: Cardiac atrium
HEK293 = test: (§3) Displacement of (+)-[5-methyl-3H][…] from L type calcium channel Cav1.2b in rabbit expressed in HEK293 cells; assay type: cell-based; conditions: Oryctolagus cuniculus
Summary of the method: (§4)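 Intact HEK-293 cells transfected with rabbit Cav1.2a (α1C-a) or Cav1.2b (α1C-b) plasmid, labelled with (+)-[5-methyl-3H]PN200-110. Nonspecific binding about 10–20% of total. IC50 is mean ± S.E.M. of three independent experiments.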

[12] = Displacement of (+)-[5-methyl-3H][…] from L type calcium channel in guinea pig heart ventricles; design: species or system Cavia porcellus
Summary of the method: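 Guinea-pig ventricular membranes incubated with 0.5 nM (+)-[5-methyl-3H]PN200-110 and test compounds at 0.1–50 µM in a competitive radioligand assay. Ki and IC50 reported as mean ± S.E.M. Student's t-test, significance P < 0.001.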

[13] = Activity at L type calcium channel in K+ depolarized guinea pig longitudinal smooth muscle assessed as inhibition of calcium induced contraction; design: species or system Cavia porcellus
Cavia porcellus [14] = species: Cavia porcellus; test: Inotropic activity at L type calcium channel in guinea pig left atrium assessed as decrease in tension at 100 uM relative to control; assay type: tissue-based; design: scale not given: the % may be the effect or the level left; conditions: Cardiac atrium
Cavia porcellus [15] = species: Cavia porcellus; test: Chronotropic activity at L type calcium channel in guinea pig right atrium assessed as decrease in spontaneous beating at 50 uM relative to control; assay type: tissue-based; design: scale not given: the % may be the effect or the level left; conditions: Cardiac atrium
Cavia porcellus [16] = species: Cavia porcellus; test: Activity at L type calcium channel in K+ depolarized guinea pig longitudinal smooth muscle assessed as inhibition of calcium induced contraction at 100 uM; design: scale not given: the % may be the effect or the level left
Cavia porcellus [17] = species: Cavia porcellus; test: Chronotropic activity at L type calcium channel in guinea pig right atrium assessed as decrease in spontaneous beating at 100 uM relative to control; assay type: tissue-based; design: scale not given: the % may be the effect or the level left; conditions: Cardiac atrium
Cavia porcellus [18] = species: Cavia porcellus; test: Inotropic activity at L type calcium channel in guinea pig left atrium assessed as decrease in tension at 1 uM relative to control; assay type: tissue-based; design: scale not given: the % may be the effect or the level left; conditions: Cardiac atrium
[19] = as §3; assay type: cell-based, Oryctolagus cuniculus; summary of the method: as §4
Cavia porcellus [20] = species: Cavia porcellus; test: Activity at L type calcium channel in K+ depolarized guinea pig aortic strip assessed as inhibition of calcium induced contraction at 5 uM; assay type: tissue-based; design: scale not given: the % may be the effect or the level left; conditions: Aorta; summary of the method: as §2
Cavia porcellus [21] = species: Cavia porcellus; test: Activity at L type calcium channel in K+ depolarized guinea pig longitudinal smooth muscle assessed as inhibition of calcium induced contraction at 0.5 uM; design: scale not given: the % may be the effect or the level left
[22] = Displacement of (+)-[5-methyl-3H][…] from L type calcium channel Cav1.2a in rabbit expressed in HEK293 cells; assay type: cell-based, Oryctolagus cuniculus; summary of the method: as §4
Cavia porcellus [23] = species: Cavia porcellus; test: Activity at L type calcium channel in K+ depolarized guinea pig longitudinal smooth muscle assessed as inhibition of calcium induced contraction at 0.1 uM; design: scale not given: the % may be the effect or the level left
Cavia porcellus [24] = species: Cavia porcellus; test: Inotropic activity at L type calcium channel in guinea pig left atrium assessed as decrease in tension at 0.5 uM relative to control; assay type: tissue-based; design: scale not given: the % may be the effect or the level left; conditions: Cardiac atrium

COC(=O)C1=C(C)NC(C)=C(C(=O)OC)C1c1c(-c2ccc(OC)cc2OC)nc2sccn12
EC50 [1]: 1240 nM
EC30 (Cavia porcellus [2]): 5880 nM
Activity (Cavia porcellus [3]): 42%
Activity (Cavia porcellus [4]): 71%
Activity (Cavia porcellus [5]): 55%

COC(=O)C1=C(C)NC(C)=C(C(=O)OC)C1c1c(Cl)nc2sc(Cl)cn12
EC50 [1]: 180 nM
Activity (Cavia porcellus [4]): 77%
Activity (Cavia porcellus [5]): 37%
Activity (Cavia porcellus [6]): 34%

COC(=O)C1=C(C)NC(C)=C(C(=O)OC)C1c1c(-c2cc(OC)c([N+](=O)[O-])cc2OC)nc2sc(Cl)cn12
EC50 [1]: 360 nM
EC30 (Cavia porcellus [2]): 310 nM
Activity (Cavia porcellus [7]): 19%
Activity (Cavia porcellus [8]): 90%
Activity (Cavia porcellus [9]): 58%

COC(=O)C1=C(C)NC(C)=C(C(=O)OC)C1c1c(-c2cc(OC)ccc2OC)nc2sc(C)cn12
EC50 [1]: 1430 nM
EC30 (Cavia porcellus [2]): 1360 nM
Activity (Cavia porcellus [3]): 15%
Activity (Cavia porcellus [4]): 78%
Activity (Cavia porcellus [5]): 58%

COC(=O)C1=C(C)NC(C)=C(C(=O)OC)C1c1c(-c2cc(OC)c([N+](=O)[O-])cc2OC)nc2sc(C)cn12
Activity (Cavia porcellus [10]): 94%
Activity (Cavia porcellus [11]): 75%
Activity (HEK293): inactive
EC50 [1]: 26 nM
EC30 (Cavia porcellus [2]): 2110 nM
Log Ki [12]: < -5
Activity (Cavia porcellus [3]): 32%
IC50 [13]: 240 nM
Activity (Cavia porcellus [5]): 87%

COC(=O)C1=C(C)NC(C)=C(C(=O)OC)C1c1c(-c2ccc(OC)c(OC)c2)nc2sccn12
Activity (Cavia porcellus [14]): 61%
EC50 [1]: 2640 nM
Activity (Cavia porcellus [15]): 80%
EC30 (Cavia porcellus [2]): 1440 nM
Activity (Cavia porcellus [6]): 15%

COC(=O)C1=C(C)NC(C)=C(C(=O)OC)C1c1c(-c2c(OC)ccc(OC)c2[N+](=O)[O-])nc2sccn12
EC50 [1]: 360 nM
Activity (Cavia porcellus [9]): 71%
Activity (Cavia porcellus [3]): 17%
Activity (Cavia porcellus [16]): 86%
Activity (Cavia porcellus [17]): 12%
IC50 [13]: 11000 nM

CCCc1cn2c(C3C(C(=O)OC)=C(C)NC(C)=C3C(=O)OC)c(-c3c(OC)ccc(OC)c3[N+](=O)[O-])nc2s1
EC50 [1]: 39 nM
Activity (Cavia porcellus [8]): 25%
Activity (Cavia porcellus [3]): 5%
Activity (Cavia porcellus [16]): 89%
Activity (Cavia porcellus [4]): 55%
IC50 [13]: 12800 nM

COC(=O)C1=C(C)NC(C)=C(C(=O)OC)C1c1c(-c2c(OC)ccc(OC)c2[N+](=O)[O-])nc2sc(Cl)cn12
Activity (Cavia porcellus [18]): 42%
EC30 (Cavia porcellus [2]): 11200 nM
Activity (Cavia porcellus [3]): 32%
Activity (Cavia porcellus [17]): 64%

COC(=O)C1=C(C)NC(C)=C(C(=O)OC)C1c1c(C(F)(F)F)nc2sc(C)cn12
Activity (Cavia porcellus [18]): 46%
Activity (Cavia porcellus [5]): 36%
Activity (Cavia porcellus [6]): 28%

COC(=O)C1=C(C)NC(C)=C(C(=O)OC)C1c1c(-c2ccccc2)nc2sc(Cl)cn12
Activity (Cavia porcellus [14]): 58%
EC50 [1]: 1960 nM
EC30 (Cavia porcellus [2]): 2140 nM
Activity (Cavia porcellus [5]): 87%
Activity (Cavia porcellus [6]): 22%

COC(=O)C1=C(C)NC(C)=C(C(=O)OC)C1c1c(-c2cc(OC)c(OC)c(OC)c2)nc2sccn12
Activity (Cavia porcellus [10]): 64%
Activity (Cavia porcellus [18]): 42%
Activity (Cavia porcellus [8]): 25%
Activity (Cavia porcellus [3]): 44%
IC50 [13]: 550 nM

COC(=O)C1=C(C)NC(C)=C(C(=O)OC)C1c1c(-c2cc(OC)cc(OC)c2)nc2sccn12
IC50 [19]: 1.45 nM
Activity (Cavia porcellus [14]): 26%
Activity (Cavia porcellus [20]): 40%
EC30 (Cavia porcellus [2]): 860 nM
Activity (Cavia porcellus [8]): 90%
Log Ki [12]: -6.51
Activity (Cavia porcellus [21]): 89%
IC50 [13]: 55 nM
IC50 [22]: 265 nM

COC(=O)C1=C(C)NC(C)=C(C(=O)OC)C1c1c(-c2cccc(OC)c2)nc2sccn12
Activity (Cavia porcellus [14]): 90%
EC50 [1]: 1900 nM
EC30 (Cavia porcellus [2]): 550 nM
Activity (Cavia porcellus [7]): 48%
Activity (Cavia porcellus [8]): 94%
Activity (Cavia porcellus [23]): 51%
IC50 [13]: 83 nM

COC(=O)C1=C(C)NC(C)=C(C(=O)OC)C1c1c(C)nc2sc(C)cn12
Activity (Cavia porcellus [15]): 38%
Activity (Cavia porcellus [3]): 33%
Activity (Cavia porcellus [24]): 43%

COC(=O)C1=C(C)NC(C)=C(C(=O)OC)C1c1c(-c2ccccc2)nc2scc(C)n12
Activity (Cavia porcellus [14]): 59%
EC50 [1]: 830 nM
EC30 (Cavia porcellus [2]): 640 nM
Activity (Cavia porcellus [8]): 88%
Activity (Cavia porcellus [6]): 30%
